Source: PubChem BioAssay
PLAP activator: PLAP enzyme activators, biochemical, luminescence, HTS | AID 696, 2007 | activation fold at 20 µM | purified PLAP enzyme, luminescent substrate read-out; hits give high values | Alkaline phosphatase, placental type (Homo sapiens), P05187 | 1.2% of 96,000 active; in the data active means activation fold above about 2
Ecoli WT expand: growth inhibitors of wild-type E. coli, primary screen, strain BW25113, expanded library, OD600; growth inhibition, % at 100 µM; AID 710, 2007; 0.15% of 98,000 active; OD600 absorbance;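 active means growth inhibition above about 50% at one test dose, limit read from the data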;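 further: growth measured after 20 h incubation at 37 °C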
Ecoli tolC: growth inhibitors of E. coli tolC mutant, primary screen, strain BW25113 ΔtolC::kan, 384-well. AID 573, 2007. growth inhibition, % at 10 µM (by protocol). OD615. 2.2% of 65,000 active;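 active means growth inhibition at or above a cutoff equal to the mean over every tested compound plus 3 SD, cut at about 60% in these data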;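 further: growth measured after 20 h incubation at 37 °C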
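Test system – E. coli BW25113 ΔtolC::kan, tolC deletion mutant strain · Detection – OD at 615 nm · Buffer or medium – LB with kanamycin 50 µg/mL · Times – 20 h compound exposure of bacteria at 37 °C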
HePTP inhibitor: inhibitors of human HePTP phosphatase, primary screen, biochemical, absorbance, leukemia target | recombinant HePTP phosphatase activity, OD absorbance | inhibition, % at 20 µM | 0.64% of 110,000 active | AID 521, 2006; in the data active means inhibition above about 50%
Target sequence (P35236 whole entry, looked up): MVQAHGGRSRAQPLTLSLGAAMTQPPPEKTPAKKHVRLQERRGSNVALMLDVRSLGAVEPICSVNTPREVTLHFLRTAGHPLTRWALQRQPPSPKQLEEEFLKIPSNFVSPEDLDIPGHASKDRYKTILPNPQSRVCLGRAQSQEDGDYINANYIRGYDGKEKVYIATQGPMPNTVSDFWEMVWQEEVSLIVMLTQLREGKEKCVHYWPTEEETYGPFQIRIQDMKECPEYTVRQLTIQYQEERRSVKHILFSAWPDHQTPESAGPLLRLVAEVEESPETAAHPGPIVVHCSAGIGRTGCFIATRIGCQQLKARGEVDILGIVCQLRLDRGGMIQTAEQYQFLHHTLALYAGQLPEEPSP
PostGolgi ctrl: growth inhibition of yeast control strain, primary screen, counter-screen for post-Golgi transport modulator project; efflux-deficient yeast background strain, growth absorbance A615, 16 h; inhibition, % at 10 µM; 5% of 98,000 active
PostGolgi yeast: phenotypic screen on post-Golgi transport, primary screen; 0.9% of 98,000 active; inhibition, % at 10 µM; post-Golgi transport phenotypic cell assay;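 further: yeast cells grown in 1536-well plates; yeast grown about 18 h at 30C before absorbance read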
Numbers stand for hits. Sampled rows, rich in hits. Any-hit rate of the full collection: about 5.4%. Unless noted, no stated cut-off is given here; in the data, active means inhibition above about 30%; inactive means the rest.

For Cc1ccc(-c2cc(C(F)F)nc(NCC3CCCO3)n2)cc1 (stereo unspecified) the results were Ecoli WT expand inactive, Ecoli tolC inactive, HePTP inhibitor inactive, PostGolgi ctrl 32 and PostGolgi yeast inactive.
`Nc1c(C(=O)NCc2ccc(F)cc2)c2nc3ccccc3nc2n1CCCN1CCOCC1` gave PLAP activator 2, Ecoli WT expand inactive, PostGolgi ctrl 73.2 and PostGolgi yeast 100.9.
For CCC(C)NS(=O)(=O)c1ccc(Br)cc1 (stereo unspecified) the results were HePTP inhibitor inactive.
Cc1ccc(-n2c(SCC(=O)NCc3ccco3)nnc2-c2cccnc2)c(C)c1 was read as Ecoli WT expand inactive, Ecoli tolC inactive, HePTP inhibitor inactive, PostGolgi ctrl inactive and PostGolgi yeast inactive.
Screening CC(C)NC(=O)c1ccccc1-c1nc(-c2ccccc2Cl)no1 returned PLAP activator inactive, Ecoli WT expand inactive, Ecoli tolC inactive, HePTP inhibitor inactive, PostGolgi ctrl inactive and PostGolgi yeast inactive.
Cn1c(SC/C=C/c2ccccc2)nnc1-c1ccco1 was read as Ecoli WT expand inactive, Ecoli tolC inactive, HePTP inhibitor inactive, PostGolgi ctrl 30.3 and PostGolgi yeast inactive.
`COc1cc(C2C(C(=O)c3ccc(C)o3)=C(O)C(=O)N2c2cc(C)on2)cc(Br)c1O` (stereo unspecified) gave PLAP activator inactive, Ecoli WT expand inactive, Ecoli tolC 65, HePTP inhibitor inactive, PostGolgi ctrl inactive and PostGolgi yeast inactive.
Screening CCOC(=O)c1cc(CC)sc1NC(=O)CCC(=O)O returned PLAP activator inactive, Ecoli WT expand inactive, Ecoli tolC inactive, HePTP inhibitor inactive, PostGolgi ctrl inactive and PostGolgi yeast inactive.
For N#CC1=C2SCC(O)(c3ccccc3)N2C(=O)CC1c1ccccc1 (stereo unspecified) the results were PLAP activator inactive, Ecoli WT expand inactive, Ecoli tolC inactive, HePTP inhibitor inactive, PostGolgi ctrl inactive and PostGolgi yeast 41.
Screening CSCC[C@H](NC(=O)C1CCN(S(=O)(=O)c2ccc(C)cc2)CC1)C(=O)NCc1ccco1 returned PLAP activator inactive, Ecoli WT expand inactive, Ecoli tolC inactive, HePTP inhibitor inactive, PostGolgi ctrl 31 and PostGolgi yeast inactive.
`Cn1c(NC(=O)c2cccs2)cc(=O)n(C)c1=O` gave PLAP activator inactive, Ecoli WT expand inactive, Ecoli tolC inactive, HePTP inhibitor inactive, PostGolgi ctrl inactive and PostGolgi yeast inactive.
`O=C(CN1CCC(O)(c2ccc3c(c2)OCO3)CC1)OC1CCCCC1` gave PLAP activator inactive, Ecoli WT expand inactive, Ecoli tolC inactive, HePTP inhibitor inactive, PostGolgi ctrl 40.6 and PostGolgi yeast inactive.
`COc1cc(C(=O)Nc2c(C)cc(C)cc2C)c(-n2cnnn2)cc1OC` gave PLAP activator inactive, Ecoli WT expand inactive, Ecoli tolC inactive, HePTP inhibitor inactive, PostGolgi ctrl inactive and PostGolgi yeast inactive.
`CCN(CC)S(=O)(=O)c1ccc(C(=O)NCc2ccc(C)cc2)cc1` gave PLAP activator inactive, Ecoli WT expand inactive, PostGolgi ctrl inactive and PostGolgi yeast inactive.
Screening O=C(CSc1ccccc1Cl)N1CCC(c2nc3ccccc3s2)CC1 returned PLAP activator inactive, Ecoli WT expand inactive, PostGolgi ctrl 64 and PostGolgi yeast inactive.
COc1ccnc(Oc2ccc(F)cc2)c1C(=O)N/C=N/OCc1ccc(F)cc1Cl was read as PLAP activator inactive, Ecoli WT expand inactive, PostGolgi ctrl 38 and PostGolgi yeast inactive.
`Cc1cc2ncn(C3CC(=O)N(C)C3=O)c2cc1C` (stereo unspecified) gave PLAP activator inactive, Ecoli WT expand inactive, PostGolgi ctrl inactive and PostGolgi yeast inactive.
Cc1cccc(CSc2ncc(CO)n2C)c1 was read as PLAP activator inactive, Ecoli WT expand inactive, PostGolgi ctrl inactive and PostGolgi yeast inactive.
Screening CC(=O)Nn1cnc2c(c1=O)C1(CCCC1)Cc1ccccc1-2 returned PLAP activator inactive, Ecoli WT expand inactive, Ecoli tolC inactive, HePTP inhibitor inactive, PostGolgi ctrl inactive and PostGolgi yeast inactive.
`CSc1nc2c(c(=O)n1C)C(C)(C)Cc1ccccc1-2` gave HePTP inhibitor inactive.
For Fc1ccc2[nH]c3c(NCCN4CCOCC4)ncnc3c2c1 the results were PLAP activator inactive, Ecoli WT expand inactive, PostGolgi ctrl inactive and PostGolgi yeast inactive.
Screening O=C(Nc1ccccc1O)c1ccc(C(=O)c2ccccc2)o1 returned HePTP inhibitor inactive.
`O=S(=O)(N=C(Nc1ccccn1)c1ccccc1)c1ccc(Cl)cc1` gave HePTP inhibitor inactive.
For O=C(NCc1ccco1)c1cc2sccc2n1Cc1ccccc1 the results were Ecoli tolC 77 and HePTP inhibitor inactive.
For CCCNS(=O)(=O)c1ccc(CCC(=O)N2CCOCC2)cc1 the results were PLAP activator inactive, Ecoli WT expand inactive, Ecoli tolC inactive, HePTP inhibitor inactive, PostGolgi ctrl inactive and PostGolgi yeast inactive.
CCN(CC)c1nc(N)nc(N(c2ccccc2)c2ccccc2)n1 was read as PLAP activator inactive, Ecoli WT expand inactive, PostGolgi ctrl 53 and PostGolgi yeast inactive.
For Cc1ccc(Cl)cc1N1CCN(C(=O)C2CCCN(S(=O)(=O)c3cnc[nH]3)C2)CC1 (stereo unspecified) the results were PLAP activator inactive, Ecoli WT expand inactive, Ecoli tolC inactive, HePTP inhibitor inactive, PostGolgi ctrl inactive and PostGolgi yeast inactive.
C=CCSc1nc2ccccc2n1C(=O)/C=C/c1cc(OC)c(OC)c(OC)c1 was read as PLAP activator inactive, Ecoli WT expand inactive, PostGolgi ctrl 38.4 and PostGolgi yeast inactive.
`COCC(C)n1c(C)cc(C(=O)COc2ccc(S(=O)(=O)N3CCOCC3)cc2Cl)c1C` (stereo unspecified) gave PLAP activator 2, Ecoli WT expand inactive, Ecoli tolC inactive, HePTP inhibitor inactive, PostGolgi ctrl inactive and PostGolgi yeast inactive.
Screening O=C1N2CCSC2=NC1(Nc1ccccn1)C(F)(F)F (stereo unspecified) returned PLAP activator inactive, Ecoli WT expand inactive, Ecoli tolC inactive, HePTP inhibitor inactive, PostGolgi ctrl 48 and PostGolgi yeast inactive.
Screening Clc1ccc(OCc2cnc(Cl)s2)cc1 returned PLAP activator inactive, Ecoli WT expand inactive, PostGolgi ctrl inactive and PostGolgi yeast inactive.
For O=C(Nc1ccc(Cl)c(C(F)(F)F)c1)c1ccccc1Br the results were HePTP inhibitor inactive.
`COC(=O)c1cc(OC)c(OC)cc1NC(=O)CSc1ccccc1` gave PLAP activator inactive, Ecoli WT expand inactive, PostGolgi ctrl 43 and PostGolgi yeast inactive.
For O=C(O)CN1C(=O)/C(=C2\SC(=S)N(/N=C/c3cc([N+](=O)[O-])ccc3O)C2=O)c2ccccc21 the results were HePTP inhibitor 102.
Screening Cc1nn(-c2ccc(C(=O)O)cc2)c(N)c1-c1ccccc1 returned PLAP activator inactive, Ecoli WT expand inactive, Ecoli tolC inactive, HePTP inhibitor inactive, PostGolgi ctrl inactive and PostGolgi yeast inactive.
